Data on four molecules can be found in ChEMBL document CHEMBL1147131, “Investigation of the lactam side chain length necessary for optimal indenoisoquinoline topoisomerase I inhibition and cytotoxicity in human cancer cell cultures” (J Med Chem, 2007).

The structures appear in SMILES notation. The source made the active and inactive calls. The rule behind the calls is not given here.

The nature of series [1]: Cytotoxicity against human […] cells. It counts as cell-based.
Series [2] in a line: Cytotoxicity against human HCT116 cells. It counts as cell-based. To be noted: HCT-116 cells.
Series [3] can be described thus: Cytotoxicity against human DU145 cells. It counts as cell-based. To be noted: DU-145 cells.
The nature of series [4]: Cytotoxicity against human SN12C cells. It counts as cell-based.
The target in series [5] is T1, DNA topoisomerase 1 (Homo sapiens) (UniProt P11387).
T1 sequence (whole entry): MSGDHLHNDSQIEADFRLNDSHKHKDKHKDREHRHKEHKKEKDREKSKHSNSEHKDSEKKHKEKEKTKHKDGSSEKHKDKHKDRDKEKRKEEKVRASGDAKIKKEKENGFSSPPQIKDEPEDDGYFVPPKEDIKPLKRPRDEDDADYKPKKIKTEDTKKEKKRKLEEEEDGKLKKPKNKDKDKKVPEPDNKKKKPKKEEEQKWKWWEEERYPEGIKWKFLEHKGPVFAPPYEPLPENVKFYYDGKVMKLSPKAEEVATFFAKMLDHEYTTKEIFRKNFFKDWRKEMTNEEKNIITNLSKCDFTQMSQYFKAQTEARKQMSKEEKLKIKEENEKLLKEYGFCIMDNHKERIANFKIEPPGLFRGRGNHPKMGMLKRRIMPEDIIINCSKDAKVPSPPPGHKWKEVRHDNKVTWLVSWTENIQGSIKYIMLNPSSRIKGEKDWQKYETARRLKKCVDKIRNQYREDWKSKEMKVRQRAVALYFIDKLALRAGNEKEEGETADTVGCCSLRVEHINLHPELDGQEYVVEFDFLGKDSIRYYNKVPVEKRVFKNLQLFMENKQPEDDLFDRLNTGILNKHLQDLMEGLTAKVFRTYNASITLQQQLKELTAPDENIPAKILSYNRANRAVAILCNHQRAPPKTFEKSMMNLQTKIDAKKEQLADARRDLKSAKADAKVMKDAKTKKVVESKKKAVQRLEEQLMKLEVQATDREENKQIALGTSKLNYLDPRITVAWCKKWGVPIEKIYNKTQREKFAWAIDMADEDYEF
Put plainly: Inhibition of human recombinant topoisomerase 1-mediated DNA cleavage after 30 mins. A digest of the protocol:
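Human recombinant Top1 purified from baculovirus. Substrate: 161 bp PvuII/HindIII fragment of pBluescript SK(−), 3′-end labeled at the HindIII site by Klenow fill-in with [α-32P]-dGTP. About 50,000 dpm per reaction, incubated with Top1 plus drug for 30 min at 22 °C. Stopped with SDS (0.5% final). Run on denaturing 16% polyacrylamide/7 M urea gels and phosphorimaged. Cleavage scored semi-quantitatively (+ scale) against the parent indenoisoquinoline.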

A short description of series [6]: Cytotoxicity against human OVCAR-3 cells. Type of series: cell-based.
The nature of series [7]: Cytotoxicity against human HOP62 cells. Type of series: cell-based. To be noted: HOP-62 cells.
For series [8], the system named is SF-268. As to the kind of experiment: Cytotoxicity against human SF268 cells. Type of series: functional.
Series [9] is described as follows: Cytotoxicity against human UACC62 cells. Type of series: cell-based. To be noted: UACC-62 cells.

`Nn1c2c(c3ccccc3c1=O)C(=O)c1ccccc1-2`: the concentration for 50% growth inhibition (GI50) in [1] is greater than 50.1 µM; in series [2], greater than 50.1 µM; in series [3], greater than 50.1 µM; in series [4], greater than 50.1 µM; in series [6], greater than 50.1 µM; in series [7], 24.5 µM. The GI50 is 28.2 µM in [8] and greater than 50.1 µM in series [9]. In addition, in series [5], the outcome was inactive.
`NCCCCCCCCCn1c2c(c3ccccc3c1=O)C(=O)c1ccccc1-2`: the GI50 amounted to 9.55 µM in series [1]; 6.46 µM in series [2]; 6.03 µM in [3]; 8.51 µM in series [4]; 9.55 µM in series [6]; 6.76 µM in [7]. Also, the figures for the 50% growth inhibitory concentration (GI50) in series [8] and in series [9] were 9.77 µM and 9.33 µM, respectively. For the same molecule, in series [5], the result was inactive.
`NCCCCCCCCCCn1c2c(c3ccccc3c1=O)C(=O)c1ccccc1-2`: the GI50 in series [1] worked out at 11.7 µM; in [2], 2.75 µM; in [3], 3.47 µM; in series [4], 3.31 µM; in [6] it was 10.7 µM; in series [7] it was 4.79 µM. For the same molecule, the figures for the concentration for 50% growth inhibition (GI50) in series [8] and in series [9] were 1.82 µM and 13.8 µM, respectively. Also, the result in [5] was inactive.
Consider `NCCCCCn1c2c(c3ccccc3c1=O)C(=O)c1ccccc1-2`, for which the concentration for 50% growth inhibition (GI50) in series [1] is 1.35 µM; in series [2] it was 0.2 µM; in [3], 0.347 µM; in series [4], 0.398 µM; in series [6], 0.708 µM; in series [7], 0.288 µM. Also, the GI50 in series [8] came to 0.871 µM; in series [9] it was 1.35 µM. Also, in series [5], the outcome was inactive.
